# Laboratory results from ChEMBL document CHEMBL1141876, “Quinols as novel therapeutic agents. 2.(1) 4-(1-Arylsulfonylindol-2-yl)-4-hydroxycyclohexa-2,5-dien-1-ones and related agents as potent and selective antitumor agents” (2005).
# Legend:
# Assay type in all cases: functional
# HCT-116 = test: Mean in vitro LC50 value against human HCT116 cell line was determined; conditions: read-out: LC50 (the source's name)
# Summary of the method: (§1)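 NCI 60-cell-line screen. Cells seeded at densities suited to each line's growth and left drug-free for 24 h. Agents then added at five 10-fold dilutions, top concentration 100 μM, for 48 h. Cellular protein measured by sulforhodamine B colorimetry. LC50 read from these curves; for line 1 it is averaged across the 60 lines.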
# [1] = test system: Panel NCI-60 (60 carcinoma cell lines); test: Mean in vitro GI50 value against 60 human cancer cell line was determined
# [2] = test system: Panel NCI-60 (60 carcinoma cell lines); test: Mean in vitro LC50 value against 60 human cancer cell line was determined; conditions: read-out: LC50 (the source's name); summary of the method: as §1
# UACC-62 = test: Mean in vitro LC50 value against human UACC-62 cell line was determined; conditions: read-out: LC50 (the source's name); summary of the method: as §1
# LOX IMVI = test: Mean in vitro LC50 value against human LOX IMVI cell line was determined; conditions: read-out: LC50 (the source's name); summary of the method: as §1
# RXF 393 = test: Mean in vitro LC50 value against human RXF 393 cell line was determined; conditions: read-out: LC50 (the source's name); summary of the method: as §1
# ACHN = test: Mean in vitro LC50 value against human ACHN cell line was determined; conditions: read-out: LC50 (the source's name); summary of the method: as §1
# CAKI-1 = test: Mean in vitro LC50 value against human CAKI-1 cell line was determined; conditions: read-out: LC50 (the source's name); summary of the method: as §1
# UO-31 = test: Mean in vitro LC50 value against human UO-31 cell line was determined; conditions: read-out: LC50 (the source's name); summary of the method: as §1
# U-251 = test: Mean in vitro LC50 value against human U251 cell line was determined; conditions: read-out: LC50 (the source's name); summary of the method: as §1
Structure (SMILES),CC50 (HCT-116) [µM],GI50 [1] [µM],CC50 [2] [µM],CC50 (UACC-62) [µM],CC50 (LOX IMVI) [µM],CC50 (RXF 393) [µM],CC50 (ACHN) [µM],CC50 (CAKI-1) [µM],CC50 (UO-31) [µM],CC50 (U-251) [µM]
O=C1C=CC(O)(c2nc3ccccc3[nH]2)C=C1,1.86,0.87,13.2,1.41,–,–,–,–,–,–
COc1ccc(S(=O)(=O)n2c(C3(O)C=CC(=O)C=C3)cc3ccccc32)cc1,0.11,0.16,6.31,–,0.38,–,–,–,–,–
Cc1ccc(S(=O)(=O)n2c(C3(O)C=CC(=O)C=C3)cc3ccccc32)cc1,0.048,0.11,7.24,–,0.23,–,–,–,–,–
CC(C)c1cc(C(C)C)c(S(=O)(=O)n2c(C3(O)C=CC(=O)C=C3)cc3ccccc32)c(C(C)C)c1,0.55,0.43,11.2,–,–,0.78,–,–,–,–
O=C1C=CC(O)(c2cc3ccccc3[nH]2)C=C1,5.13,1.38,24,–,–,3.39,–,–,–,–
O=C1C=CC(O)(c2cc3ccc(F)cc3n2S(=O)(=O)c2ccccc2)C=C1,< 0.01,0.016,2.24,–,–,–,0.02,–,–,–
Cc1ccc(S(=O)(=O)n2c(C3(O)C=CC(=O)c4ccccc43)cc3ccccc32)cc1 (stereo not given),0.45,0.39,5.62,–,0.72,–,–,–,–,–
O=C1C=CC(O)(c2cc3ccccc3n2S(=O)(=O)c2ccccc2)c2ccccc21 (stereo not given),0.79,0.45,7.76,–,0.78,–,–,–,–,–
O=C1C=CC(O)(c2nc3ccccc3s2)C=C1,0.43,0.23,3.39,–,–,0.58,–,–,–,–
O=C1C=CC(O)(c2cc3ccccc3n2S(=O)(=O)c2ccccc2)C=C1,–,0.039,2.95,–,–,–,–,0.053,–,–
O=C1C=CC(O)(c2cc3ccccc3n2S(=O)(=O)c2ccc(F)cc2)C=C1,0.36,0.23,7.76,–,–,–,–,–,0.63,–
O=C1C=CC(O)(c2cc3cc(F)ccc3n2S(=O)(=O)c2ccccc2)C=C1,0.05,0.066,3.23,–,0.063,–,–,–,–,–
COc1ccc2c(c1)cc(C1(O)C=CC(=O)C=C1)n2S(=O)(=O)c1ccccc1,–,0.13,6.17,–,0.47,–,0.45,–,–,–
O=C1C=CC(O)(c2cc3ccccc3n2S(=O)(=O)c2ccc3ccccc3c2)C=C1,0.37,0.19,5.62,–,–,–,–,–,–,0.51
